Test results taken from ChEMBL document CHEMBL3217642, “Mechanistic insight into inhibition of two-component system signaling” (Medchemcomm, 2013).
Active and inactive are the calls of the source. The rule behind the calls is not given here.

Legend:
[1] = Inhibition of Thermotoga maritima histidine kinase HK853 autophosphorylation
Summary of the method: (§1)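 Purified HK853 (600 ng) in 50 mM Tris–HCl, 0.2 M KCl, 5 mM MgCl2, pH 7.8 preincubated 30 min with varied analogue concentrations (DMSO ≤5% v/v), then labeled with BODIPY-FL-ATPγS (2 μM final), 1 h RT in dark. Quenched with SDS loading buffer (unheated), resolved by SDS-PAGE, fluorescence band intensity integrated; gels then coomassie stained.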

[2] = test system: Thermotoga maritima; experiment: Displacement of BODIPY-FL-ATP-gamma-S from Thermotoga maritima histidine kinase HK853 at 1 mM to 600 uM; summary of the method: as §1
[3] = test system: Thermotoga maritima; experiment: Binding affinity to Thermotoga maritima histidine kinase HK853 D411A mutant by STD-NMR analysis
[4] = test system: Thermotoga maritima; experiment: Inhibition of Thermotoga maritima histidine kinase HK853 autophosphorylation at 10 mM; summary of the method: as §1
[5] = test system: Thermotoga maritima; experiment: Induction of Thermotoga maritima histidine kinase HK853 aggregation up to 1000 uM by gel based assay
Summary of the method: (§2)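 Purified HK853 (0.44 μM) in 20 mM HEPES pH 7.5, with or without 0.1% final Triton X-100, incubated with varied analogue concentrations (DMSO ≤5% v/v) 4 h RT. Read by native-PAGE with silver staining (band disappearance), and by SDS-PAGE after BS3 crosslinking (100-fold molar excess, 2 h RT, quenched with 20 mM ammonium bicarbonate) with silver staining.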

[6] = Binding affinity to Thermotoga maritima histidine kinase HK853 by STD-NMR analysis
[7] = test system: Thermotoga maritima; experiment: Induction of Thermotoga maritima histidine kinase HK853 aggregation up to 10 mM by gel based assay; summary of the method: as §2
[8] = test system: Thermotoga maritima; experiment: Inhibition of Thermotoga maritima histidine kinase HK853 autophosphorylation up to 10 mM; summary of the method: as §1
[9] = test system: Thermotoga maritima; experiment: Binding affinity to Thermotoga maritima histidine kinase HK853 by STD-NMR analysis in presence of ADP

## C/C(=C/CC(C)(C)/C=C/C(=O)N[C@@H](Cc1c[nH]c2ccccc12)C(=O)O)CC/C=C(\C)Br
[1]
  IC50: 44 µM

## CCCCCCCOc1ccc(CCNC(=N)N)cc1
[2]
  inhibition: Active

## CCCCCCCCCCOc1ccc(CCNC(=N)N)cc1
[2]
  inhibition: Active

## N=C(N)NCCc1ccc(O)cc1
[3]
  Activity: inactive
[4]
  inhibition: inactive
[5]
  inhibition: inactive
[6]
  Kd: 2.41 mM

## CCCN(C(=O)/C(C#N)=C(/C)O)c1nc(-c2ccc(C(C)(C)C)cc2)cs1
[1]
  IC50: 30 µM

## CS(=O)(=O)c1ccc(CCNC(=N)N)cc1
[7]
  Activity: inactive
[8]
  inhibition: Active
[9]
  Activity: inactive
[6]
  Kd: 0.58 mM
